This note sets out measurements from ChEMBL document CHEMBL3813673, “Bistacrine derivatives as new potent antimalarials” (Bioorg Med Chem, 2016).

A short description of series [1]: Cytotoxicity against mouse J774.1 cells after 24 hrs by AlamarBlue based cytotoxicity assay. It counts as cell-based. The settings on record: J774.1, 24 h. Put shortly:
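Compounds dissolved in DMSO and serially diluted. Cells incubated with them at 37 °C, 5% CO2 for 24 h. AlamarBlue solution then added and plates incubated for a further 24 and 48 h.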
(Alamar Blue is a resazurin reagent that responds to reducing activity.)

Series [2] relates to Plasmodium falciparum. In words: Antimalarial activity against chloroquine-sensitive ring-stage Plasmodium falciparum 3D7 assessed as parasite viability after 72 hrs by malstat assay. The format is functional, organism-based. The settings on record: 3D7, 72 h. Put shortly:
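P. falciparum 3D7: synchronized ring stages plated at 1% parasitemia with compounds dissolved in DMSO; 0.5% DMSO as negative control. Cultured in triplicate for 72 h, then viability read by Malstat assay (parasite lactate dehydrogenase activity). Each compound tested twice; IC50 and standard deviation calculated.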

Series [3] relates to Plasmodium falciparum. In words: Inhibition of recombinant Plasmodium falciparum falcipain 2 assessed as hydrolysis of Cbz-Phe-Arg-AMC measured after 5 mins at 20 uM by spectrofluorometric method. Put shortly:
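Recombinant falcipain-2 with Cbz-Phe-Arg-AMC substrate in 50 mM sodium acetate, pH 5.5, with 5 mM EDTA and 200 mM NaCl. Released AMC read by fluorescence (ex 380 nm, em 460 nm). Single-concentration screen; compounds giving over 35% inhibition went on to kinetic assays. Run twice.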

A short description of series [4]: Selectivity index, ratio of IC50 for mouse J774.1 cells to IC50 for chloroquine-sensitive ring-stage Plasmodium falciparum 3D7. It counts as toxicity. The settings on record: read-out: Ratio IC50.
In series [5] the test system is Plasmodium falciparum. Put plainly: Antimalarial activity against chloroquine-resistant Plasmodium falciparum Dd2 assessed as parasite viability after 72 hrs by malstat assay. The settings on record: Dd2, 72 h. The format is functional, organism-based.
Series [6] in a line: Selectivity index, ratio of IC50 for mouse J774.1 cells to IC50 for ring-stage Plasmodium falciparum Dd2. The format is toxicity. The settings on record: read-out: Ratio IC50.
The nature of series [7]: Reversible inhibition of recombinant Plasmodium falciparum falcipain 2 assessed as hydrolysis of Cbz-Phe-Arg-AMC measured after 10 mins by spectrofluorometric method. Put shortly:
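Substrate added to buffer containing falcipain-2 and a range of inhibitor concentrations. Fluorescence (ex 380, em 460 nm) followed over 10 min, in duplicate. Slopes (ΔF/min) of the progress curves plotted against inhibitor concentration; IC50 obtained by nonlinear regression.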

Series [8] in a line: Inhibition of beta-hematin formation. It counts as physicochemical. Put shortly:
(§1)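 Heme–pyridine complex absorbance, which obeys Lambert–Beer's law, used to quantify free heme in heme/hemozoin mixtures and so judge inhibition of β-hematin formation. Chloroquine served as positive control and DMSO as negative control.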

A short description of series [9]: Inhibition of beta-hematin formation in acetate solution at pH 4.5 measured after 60 mins by pyridine-based spectrophotometric assay. The format is physicochemical. In a few lines: as §1

With `Nc1c2c(nc3ccc([N+](=O)[O-])cc13)CCCC2`, the IC50 was found to be 44600 nM in [1] and 3230 nM with Plasmodium falciparum [2].
In general, inhibition refers to the percentage by which the read-out fell short of the control. For `CCOC1CCc2nc3cc(Cl)ccc3c(NCCCCCCCCCNc3c4c(nc5cc(Cl)ccc35)CCC(OCC)C4)c2C1` (stereo unspecified), in the series on Plasmodium falciparum [3], the inhibition was 25%. Besides, the IC50 in series [1] came out at 1740 nM; in the series on Plasmodium falciparum [5] it was 160 nM; in the series with Plasmodium falciparum [2], 200 nM. The selectivity ratio in series [4] turned out to be 9.
In the case of `c1ccc2c(NCCCCCNc3c4c(nc5ccccc35)CCCC4)c3c(nc2c1)CCCC3`, the results for the IC50 (in series [1]; with Plasmodium falciparum [5]; in the series with Plasmodium falciparum [2]) were 1800 nM, 550 nM and 630 nM, respectively. The selectivity ratio turned out to be 2.86 in series [4] and 3.27 in series [6].
Regarding `Cc1ccc2nc3c(c(N)c2c1)CCCC3`, the IC50 is 44300 nM in series [1] and 2040 nM with Plasmodium falciparum [2].
On to `c1ccc2c(NCCCCCCCCNc3c4c(nc5ccccc35)CCCC4)c3c(nc2c1)CCCC3`, for which the inhibition in the series on Plasmodium falciparum [3] was 34.4%. In addition, the IC50 is 1900 nM in series [1], 300 nM with Plasmodium falciparum [5], 17100 nM in series [7] and 110 nM in the series on Plasmodium falciparum [2]. Further, the selectivity ratio in series [4] is 17.3; in series [6], 6.33.
As for `Nc1c2c(nc3ccccc13)CCCC2` [TACRINE], the IC50 was over 100000 nM in series [1] and 12500 nM with Plasmodium falciparum [2].
Turning to `c1ccc2c(NCCCCCCCNc3c4c(nc5ccccc35)CCCC4)c3c(nc2c1)CCCC3`, the IC50 in series [1] was determined as 1900 nM; in the series on Plasmodium falciparum [5] it was 220 nM; in the series on Plasmodium falciparum [2], 70 nM. In addition, the selectivity ratio was 27.1 in series [4] and 8.64 in [6].
Turning to `CC1(C)CCc2c(nc3ccc([N+](=O)[O-])cc3c2NCCCCCCNc2c3c(nc4ccc([N+](=O)[O-])cc24)CC(C)(C)CC3)C1`, the IC50 came out at 7900 nM in series [1] and 40 nM in the series on Plasmodium falciparum [2]. Moreover, the selectivity ratio in [4] was found to be 198.
In the same order, the values of `CC1CCc2c(nc3cc(Cl)ccc3c2NCCCCCCNc2c3c(nc4cc(Cl)ccc24)CC(C)CC3)C1` (stereo unspecified) are 1500 nM, 50 nM and 30.
In the same order, the values of `CC1(C)CCc2c(nc3ccccc3c2NCCCCCCNc2c3c(nc4ccccc24)CC(C)(C)CC3)C1` are 1800 nM, 30 nM and 60.
Turning to `CCN(CC)CCCC(C)Nc1ccnc2cc(Cl)ccc12` (stereo unspecified) [CHLOROQUINE], the IC50 in series [1] stood at 18400 nM; in series [8], 3.01 equiv; in series [9] it was 1.91 equiv.
Turning to `Nc1c2c(nc3ccc(Cl)cc13)CCCC2`, the figures for the IC50 (in series [1]; in the series on Plasmodium falciparum [2]) were 43200 nM and 4020 nM, respectively.
Regarding `CC1CCc2c(nc3ccc([N+](=O)[O-])cc3c2NCCCCCCNc2c3c(nc4ccc([N+](=O)[O-])cc24)CC(C)CC3)C1` (stereo unspecified), the inhibition in the series with Plasmodium falciparum [3] came to 56.7%. The IC50 in series [1] is 25000 nM; in series [7], 5200 nM; in the series with Plasmodium falciparum [2], 20 nM. The selectivity ratio in series [4] stood at 1250.
Turning to `CCCC1CCc2nc3ccc(Cl)cc3c(N)c2C1` (stereo unspecified), the results for the IC50 (in series [1]; with Plasmodium falciparum [2]) were 8400 nM and 210 nM, respectively.
As to `CC1CCc2nc3cc(Cl)ccc3c(NCCCCCCNc3c4c(nc5cc(Cl)ccc35)CCC(C)C4)c2C1` (stereo unspecified), the IC50 in series [1] came to 7800 nM; in the series on Plasmodium falciparum [2], 30 nM. Also, the selectivity ratio in series [4] was found to be 260.
Regarding `COc1ccc2nc3c(c(NCCCCCCCCCNc4c5c(nc6ccc(OC)cc46)CCCC5)c2c1)CCCC3`, the inhibition in the series on Plasmodium falciparum [3] worked out at 62.2%. Further, the IC50 in series [1] amounted to 1700 nM; in the series with Plasmodium falciparum [5], 160 nM; in series [7], 14900 nM; in the series with Plasmodium falciparum [2], 110 nM. Further, in series [4], the selectivity ratio worked out at 15.
On to `c1ccc2c(NCCCCCCNc3c4c(nc5ccccc35)CCCC4)c3c(nc2c1)CCCC3`, for which the IC50 in series [1] is 2970 nM; in the series with Plasmodium falciparum [2] it was 100 nM. For the same compound, the selectivity ratio in series [4] amounted to 29.7.
In the same order, the values of `CC1(C)CCc2c(nc3cc(Cl)ccc3c2NCCCCCCNc2c3c(nc4cc(Cl)ccc24)CC(C)(C)CC3)C1` are 1500 nM, 30 nM and 50.
Take `CCCC1CCc2nc3ccccc3c(N)c2C1` (stereo unspecified): the figures for the IC50 (in series [1]; with Plasmodium falciparum [2]) were 43000 nM and 1520 nM, respectively.
Turning to `Clc1ccc2c(NCCCCCCNc3c4c(nc5cc(Cl)ccc35)CCCC4)c3c(nc2c1)CCCC3`, the inhibition with Plasmodium falciparum [3] is 36.9%. Besides, the IC50 in [1] worked out at 1800 nM; in series [7], 17300 nM; in the series with Plasmodium falciparum [2] it was 20 nM. Also, the selectivity ratio in series [4] was 90.
For the compound `c1ccc2c(NCCCCCCCCCCNc3c4c(nc5ccccc35)CCCC4)c3c(nc2c1)CCCC3`, the IC50 worked out at 1800 nM in series [1], 140 nM in the series with Plasmodium falciparum [5] and 110 nM in the series with Plasmodium falciparum [2]. In addition, the values for the selectivity ratio in [4] and in [6] were 16.4 and 12.9, respectively.
